Source: ChEMBL document CHEMBL3525985, “Regiospecificity and stereospecificity of human UDP-glucuronosyltransferases in the glucuronidation of estriol, 16-epiestriol, 17-epiestriol, and 13-epiestradiol” (Drug Metab Dispos, 2013)
One block for each compound: values may come before it.

Key:
Format in all cases: ADME
[1] = molecular target: T1, UDP-glucuronosyltransferase 2B7 (Homo sapiens, UniProt P16662); assay: Drug metabolism assessed as recombinant human C-terminal His-tagged UGT2B7-mediated 17-epiestriol-17-glucuronide formation at 200 uM after 15 to 60 mins by HPLC analysis in presence of UDPGA; settings: recombinant enzyme
T1 sequence (P16662 whole entry): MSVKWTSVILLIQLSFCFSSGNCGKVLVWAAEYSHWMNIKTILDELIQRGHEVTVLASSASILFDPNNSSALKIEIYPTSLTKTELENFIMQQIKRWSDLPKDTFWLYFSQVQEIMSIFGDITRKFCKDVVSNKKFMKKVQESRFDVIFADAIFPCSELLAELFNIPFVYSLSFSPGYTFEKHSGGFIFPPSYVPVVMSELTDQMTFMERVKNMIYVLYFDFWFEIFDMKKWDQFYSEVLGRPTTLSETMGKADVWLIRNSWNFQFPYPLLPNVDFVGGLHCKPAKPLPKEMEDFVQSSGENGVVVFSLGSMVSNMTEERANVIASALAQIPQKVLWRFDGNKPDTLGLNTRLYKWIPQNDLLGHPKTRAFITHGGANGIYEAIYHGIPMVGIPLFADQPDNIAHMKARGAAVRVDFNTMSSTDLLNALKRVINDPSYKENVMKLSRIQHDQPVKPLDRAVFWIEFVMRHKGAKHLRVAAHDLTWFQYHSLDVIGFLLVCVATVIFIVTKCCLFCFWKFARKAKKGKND
Summary of the method: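 Membranes (5 or 50 µg) from insect cells expressing His-tagged UGT2B7, with 200 µM aglycone in 50 mM phosphate pH 7.4, 10 mM MgCl₂, 5 mM UDPGA and 10% DMSO (final), 15–60 min at 37°C. Stopped with perchloric acid on ice, supernatant run on HPLC. Done in triplicate with no-UDPGA controls; rates normalized to relative UGT expression.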

[2] = molecular target: T2, UDP-glucuronosyltransferase 1A4 (Homo sapiens, UniProt P22310); assay: Drug metabolism assessed as recombinant human C-terminal His-tagged UGT1A4-mediated 17-epiestriol-16-glucuronide formation at 200 uM after 15 to 60 mins by HPLC analysis in presence of UDPGA; settings: recombinant enzyme
T2 sequence (P22310 whole entry): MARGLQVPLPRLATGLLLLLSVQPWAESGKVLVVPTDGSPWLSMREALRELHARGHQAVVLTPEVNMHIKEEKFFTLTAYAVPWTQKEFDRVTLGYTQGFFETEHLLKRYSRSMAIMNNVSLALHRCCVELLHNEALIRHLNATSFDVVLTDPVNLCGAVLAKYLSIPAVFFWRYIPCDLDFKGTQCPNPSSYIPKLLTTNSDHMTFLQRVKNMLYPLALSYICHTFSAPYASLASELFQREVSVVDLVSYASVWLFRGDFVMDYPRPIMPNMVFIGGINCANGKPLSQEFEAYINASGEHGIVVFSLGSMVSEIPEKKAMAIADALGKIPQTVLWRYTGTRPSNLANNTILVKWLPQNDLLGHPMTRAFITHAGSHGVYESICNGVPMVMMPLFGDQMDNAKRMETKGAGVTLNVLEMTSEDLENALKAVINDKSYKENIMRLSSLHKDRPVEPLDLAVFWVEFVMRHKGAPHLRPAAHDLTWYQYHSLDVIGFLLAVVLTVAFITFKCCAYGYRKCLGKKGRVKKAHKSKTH
Summary of the method: (§1)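 Screening at a single substrate concentration of 200 μM, in triplicate. The reaction used 5 or 50 µg of UGT-enriched insect cell membranes in 50 mM phosphate pH 7.4 with 10 mM MgCl₂ and 5 mM UDPGA, 10% final DMSO. Incubation was 15–60 min at 37°C. Perchloric acid stopped the reaction and supernatants were analysed by HPLC. Controls lacked UDPGA. Rates were normalized to relative UGT expression level.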

[3] = test system: Liver microsome; assay: Drug metabolism in human liver microsomes assessed as 16-epiestriol-3-glucuronide formation after 15 to 60 mins by Michaelis-Menten equation analysis in presence of UDPGA
Summary of the method: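 Pooled human liver microsomes (30 donors), 0.5 or 10 µg, with alamethicin at 5% of total protein. Incubated with 50 mM phosphate pH 7.4, 10 mM MgCl₂, 5 mM UDPGA and 10% DMSO for 15–60 min at 37°C. Each glucuronide regioisomer quantified by HPLC, in triplicate, with substrate consumption at or below 10%.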

[4] = molecular target: T3, UDP-glucuronosyltransferase 1A3 (Homo sapiens, UniProt P35503); assay: Drug metabolism assessed as recombinant human C-terminal His-tagged UGT1A3-mediated estradiol-3-glucuronide formation at 200 uM after 15 to 60 mins by HPLC analysis in presence of UDPGA; settings: recombinant enzyme; summary of the method: as §1
T3 sequence (P35503 whole entry): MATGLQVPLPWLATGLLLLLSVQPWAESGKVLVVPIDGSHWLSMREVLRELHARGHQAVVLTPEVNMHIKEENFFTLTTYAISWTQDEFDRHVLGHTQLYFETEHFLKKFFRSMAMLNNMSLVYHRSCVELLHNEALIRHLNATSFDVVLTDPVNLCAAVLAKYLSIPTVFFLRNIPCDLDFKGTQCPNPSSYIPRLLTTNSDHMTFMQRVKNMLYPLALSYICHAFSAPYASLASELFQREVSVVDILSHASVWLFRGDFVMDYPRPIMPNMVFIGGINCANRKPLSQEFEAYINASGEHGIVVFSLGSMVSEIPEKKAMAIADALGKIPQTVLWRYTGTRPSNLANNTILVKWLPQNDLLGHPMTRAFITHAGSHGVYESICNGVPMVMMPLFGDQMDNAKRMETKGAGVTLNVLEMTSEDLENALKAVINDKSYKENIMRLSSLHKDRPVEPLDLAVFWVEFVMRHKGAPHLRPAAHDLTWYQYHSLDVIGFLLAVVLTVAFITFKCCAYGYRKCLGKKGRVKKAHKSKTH

[5] = molecular target: T4, UDP-glucuronosyltransferase 2B17 (Homo sapiens, UniProt O75795); assay: Drug metabolism assessed as recombinant human C-terminal His-tagged UGT2B17-mediated estriol-17-glucuronide formation after 15 to 60 mins by Michaelis-Menten equation analysis in presence of UDPGA; settings: recombinant enzyme
T4 sequence (O75795 whole entry): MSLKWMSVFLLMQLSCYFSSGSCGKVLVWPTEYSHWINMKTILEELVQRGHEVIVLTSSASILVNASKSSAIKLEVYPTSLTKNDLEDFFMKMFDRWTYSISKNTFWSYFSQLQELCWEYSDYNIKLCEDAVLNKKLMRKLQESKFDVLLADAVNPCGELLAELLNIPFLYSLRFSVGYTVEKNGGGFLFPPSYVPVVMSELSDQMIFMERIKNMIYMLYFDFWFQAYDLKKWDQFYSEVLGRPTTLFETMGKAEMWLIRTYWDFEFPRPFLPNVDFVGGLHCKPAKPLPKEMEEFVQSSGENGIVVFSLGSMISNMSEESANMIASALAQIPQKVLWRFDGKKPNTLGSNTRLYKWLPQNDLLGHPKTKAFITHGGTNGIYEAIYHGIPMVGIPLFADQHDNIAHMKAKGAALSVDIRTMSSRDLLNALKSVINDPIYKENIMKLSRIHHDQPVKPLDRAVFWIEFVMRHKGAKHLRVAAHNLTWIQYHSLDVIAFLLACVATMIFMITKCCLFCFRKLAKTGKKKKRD

Drug metabolism [1]: metabolite_detected
Drug metabolism [2]: metabolite_detected
Compound: C[C@]12CC[C@@H]3c4ccc(O)cc4CC[C@H]3[C@@H]1C[C@@H](O)[C@H]2O

Km [3]: 2380 µM
Vmax [3]: 569 pmol/min/mg
Compound: C[C@]12CC[C@@H]3c4ccc(O)cc4CC[C@H]3[C@@H]1C[C@H](O)[C@@H]2O [EPIESTRIOL]

Drug metabolism [4]: metabolite_detected
Compound: C[C@]12CC[C@@H]3c4ccc(O)cc4CC[C@H]3[C@@H]1CC[C@@H]2O [ESTRADIOL]

Drug metabolism [5]: 4 pmol/min/mg
Compound: C[C@]12CC[C@@H]3c4ccc(O)cc4CC[C@H]3[C@@H]1C[C@@H](O)[C@@H]2O [ESTRIOL]
